# An excerpt weighted towards active compounds, which were near 3.1% of everything screened.
# HSF1 inh: HSF1 inhibitors in luciferase reporter cells, primary screen, cell-based, NIH3T3, luminescence. NIH3T3-HGL HSE-luciferase, MG132-induced, luminescence 8 h; stronger effect = lower value. activity change, negative = inhibition, % at 7.5 µM (by protocol). hit rate 0.77% among 300,000. AID 2098, 2009;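 active = more than half of replicate wells show activity change below -50%, luminescence cut by over half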;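 also: luciferase reports HSF-1 transcriptional activity via heat shock element; 0% = median of DMSO wells and -100% = zero luminescence signal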
# HSF-1 act: HSF-1 activators, primary screen, NIH3T3-HGL cells, MG132 stress, luminescence, single point | AID 504408, 2011 | activation, % at 9 µM | hit rate 1.7% among 300,000 | NIH3T3-HGL HSF-1 luciferase reporter, 8 h; 100% = twice DMSO control signal;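 active = mean replicate activation of at least 50% with a set share of replicates each reaching 50%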;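 also: 0% = median of the neutral control wells and 100% = twice that signal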
# Hsp70 act: Hsp70 transcriptional activators, primary screen, cell-based, HeLa, Hsp70 promoter luciferase, luminescence, 10 µM. hit rate 0.04% among 200,000. activation, % at 10 µM. HeLa Hsp70 promoter luciferase reporter; scaled: vehicle 0, proteasome-inhibitor control 100%;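 active = activation above the mean across all tested compounds plus 3 SD, cutoff set per campaign, cut at about 5.5% in these data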;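 also: 100% = MG132 at 30 µM as the positive control and 0% = DMSO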
# Tb hexokinase: Trypanosoma brucei hexokinase 1 inhibitors, primary screen, biochemical, G6PDH-coupled NADH absorbance, MLSCN library; hexokinase 1 [Trypanosoma brucei]; recombinant TbHK1, G6PDH-coupled NADH A340; inhibition, % at 10 µM; hit rate 0.11% among 220,000; AID 1430, 2008;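 active = inhibition of 50% or more in the single-dose primary screen; inactive = inhibition below 50%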
# HSP90 inh: HSP90 inhibitors, primary screen, cell lysate, luminescence; Rabbit reticulocyte lysate, luciferase refolding luminescence, 3 h; inhibition, % at 5.6 µM; hit rate 0.91% among 290,000;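 active = inhibition above the screen-wide mean plus 3 SD, computed separately per campaign, cut at about 16% in these data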;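 also: 0% = DMSO wells and 100% = 60 µM geldanamycin wells; inhibitors lower the luminescence because luciferase stays unfolded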
# HKDC1 inhibitor: HKDC1 hexokinase inhibitors, primary screen, biochemical, fluorescence, uHTS; recombinant HKDC1, G6PDH/diaphorase resazurin coupled fluorescence; inhibition, % at 20 µM; hit rate 0.16% among 340,000;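 active = inhibition above about 35% when tested at 20 µM, limit read from the data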;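 also: plate controls were DMSO wells with enzyme for no effect and DMSO wells lacking enzyme for full effect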
# Target sequence (Q2TB90 whole entry, looked up): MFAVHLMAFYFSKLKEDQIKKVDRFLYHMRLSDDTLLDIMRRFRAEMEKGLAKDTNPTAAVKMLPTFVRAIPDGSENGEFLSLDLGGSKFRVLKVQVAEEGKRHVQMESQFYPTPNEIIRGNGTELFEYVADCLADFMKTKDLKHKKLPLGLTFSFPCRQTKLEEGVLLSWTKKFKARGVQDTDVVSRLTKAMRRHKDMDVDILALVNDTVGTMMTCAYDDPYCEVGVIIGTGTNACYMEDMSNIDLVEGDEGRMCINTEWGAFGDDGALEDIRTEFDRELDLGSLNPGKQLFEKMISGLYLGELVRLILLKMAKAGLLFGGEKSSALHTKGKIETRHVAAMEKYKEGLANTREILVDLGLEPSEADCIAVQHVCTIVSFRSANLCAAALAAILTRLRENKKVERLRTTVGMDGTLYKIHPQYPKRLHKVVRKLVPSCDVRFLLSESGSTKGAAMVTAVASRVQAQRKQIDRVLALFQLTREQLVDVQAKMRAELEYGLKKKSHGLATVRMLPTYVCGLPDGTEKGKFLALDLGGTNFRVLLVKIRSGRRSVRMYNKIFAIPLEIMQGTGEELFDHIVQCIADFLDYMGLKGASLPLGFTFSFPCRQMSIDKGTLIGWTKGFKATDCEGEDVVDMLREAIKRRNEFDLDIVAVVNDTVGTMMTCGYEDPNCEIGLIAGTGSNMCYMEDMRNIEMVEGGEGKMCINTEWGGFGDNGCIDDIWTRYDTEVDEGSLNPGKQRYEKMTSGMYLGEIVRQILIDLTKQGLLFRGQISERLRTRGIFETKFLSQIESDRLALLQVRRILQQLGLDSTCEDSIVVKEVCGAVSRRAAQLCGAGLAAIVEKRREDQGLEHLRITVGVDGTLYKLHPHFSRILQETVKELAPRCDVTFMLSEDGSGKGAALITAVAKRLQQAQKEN
#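 Test system: HK5 enzyme. Quantity: 5 µg/mL HK5 final. Reagent: glucose and ATP substrates. Schedule: 90 min reaction incubation at room temperature, dark. Technique: resazurin-to-resorufin fluorescence via G6PDH and diaphorase coupling, 525/613 nm. Control set: DMSO wells with and without enzyme mix.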
# * = called active by the depositor; nt = not tested or not shown.
SMILES,HSF1 inh,HSF-1 act,Hsp70 act,Tb hexokinase,HSP90 inh,HKDC1 inhibitor
NC(=O)c1nsc(C(=O)N(c2ccccc2)C(C(=O)NCC2CCCO2)c2cccs2)c1N (centres undefined),40.8,72.5*,0.0,-14.3,9.4,15.4
CC(C)(C)c1csc(NC(=O)c2cccs2)n1,27.3,54.5*,0.1,-10.2,2.5,-0.5
COC(=O)/C(=C/c1ccc2c(c1)c1ccccc1n2C)NC(=O)c1ccccc1,31.3,72.8*,-0.1,-11.6,-6.4,-2.3
CCCCNC(=O)CSc1nc(Cc2ccccc2)nc2ccccc12,36.1,52.2*,nt,nt,0.3,4.0
CN(C)/N=C/C=C1\CCC/C(=C/c2cccs2)C1=O,41.1,75.8*,nt,-22.5,-1.3,22.3
O=C(NC(=S)N1CCN(C/C=C/c2ccccc2)CC1)c1ccc(Cl)nc1,38.0,68.8*,nt,-7.1,-1.1,-2.6
CCOc1cc(/C=C2\C(=O)N(c3ccc(C(N)=O)cc3)N=C2C)ccc1OC(=O)c1cccs1,0.0,18.7,0.4,-17.5,7.0,16.5
Cc1c(CC(=O)O)c(=O)oc2cc3occ(-c4ccc(F)cc4)c3cc12,-3.0,4.7,nt,nt,-0.8,9.1
COC(=O)CCC(=O)COc1ccccc1C#N,2.4,4.4,0.3,-4.2,1.5,12.0
CC(c1ccncc1)C(C)c1ccncc1 (centres undefined),0.3,-1.4,nt,nt,nt,-3.0
COc1ccc(/C=N/N(C)C2=NCCN2)c(OC)c1OC,-86.2*,-89.5,nt,nt,-1.8,3.7
S=C(N/N=C/c1ccc2ncccc2c1)Nc1cccnc1,-64.6*,-65.1,-0.5,-50.8,12.9,-6.4
O=C(COc1ccc(S(=O)(=O)N2CCOCC2)cc1)N1CCOCC1,nt,nt,nt,nt,nt,-3.0
CN1CCN(Cn2cc(/C=C/C(=O)c3ccccc3)c3ccccc32)CC1,45.5,87.0*,0.3,-5.9,0.4,2.7
COc1ccc(NCC(=O)NN=C2CCS(=O)(=O)c3ccc(F)cc32)cc1,nt,nt,nt,nt,nt,8.9
C/C(=C\C(=O)Nc1cscc1C)C(=O)O,29.6,74.4*,nt,14.8,-1.6,0.2
Brc1cccc(C=Nc2cccc3ncccc23)c1,-0.8,25.0,nt,nt,nt,13.5
CCCc1[nH]nc2c1C(c1cc(OC)cc(OC)c1)C(C#N)=C(N)O2 (centres undefined),1.8,13.9,-0.4,-1.8,-3.2,-1.2
CCN(CC)S(=O)(=O)c1ccc2c(c1)c(=O)c(C(=O)NCc1ccco1)cn2C,-90.4*,-92.6,-0.4,-7.1,-1.1,1.1
Oc1ccc2ccccc2c1C=Nc1ccccc1-c1nc2ccccc2[nH]1,26.9,59.2*,-0.2,-24.2,-3.1,30.4
CCCCC[C@@H]1C=C(C(=O)O)[C@H](c2ccc(OC)c(OC)c2)N1S(=O)(=O)c1ccc(C)cc1,nt,nt,nt,nt,nt,2.6
CCCc1cc(N2CCOCC2)n2ncc(-c3ccccc3)c2n1,-15.6,-3.2,nt,nt,16.6*,-2.6
CC(C)(C)c1ccc2c(c1)OC(C(=O)N/N=C\c1ccc[nH]1)CO2 (centres undefined),-73.3*,-74.6,nt,nt,3.8,-0.2
COc1ccc(-n2nc(C(=O)NCC(=O)NCc3ccccc3OC)c3ccccc3c2=O)c(OC)c1,-59.9*,-68.0,1.2,-7.2,0.5,-2.4
C[C@H]1CN(S(=O)C(C)(C)C)[C@H](CCO)/C1=C\CCO (some centres undefined),nt,nt,nt,nt,nt,-5.5
SMILES,HSF1 inh,HSF-1 act,Hsp70 act,Tb hexokinase,HSP90 inh,HKDC1 inhibitor
CC1CC(C)(C)CC2(C1)NC(=O)N(CC(=O)N1CCN(Cc3ccc(C#N)cc3)CC1)C2=O (centres undefined),nt,nt,nt,nt,nt,-3.8
Nc1nc(N)c(C=Nc2ccc(Br)cc2)c(Nc2ccc(Br)cc2)n1,37.9,67.0*,nt,-78.8,3.2,7.5
COc1ccc(C(C)=O)cc1CSCCC(=O)O,4.4,30.2,-0.1,0.7,4.9,-0.4
CCn1c(=O)cc(SCC(=O)N2CCN(c3ccccc3F)CC2)c2ccccc21,16.5,54.2*,-0.3,-18.6,-2.0,-2.3
CC(=O)Cn1cnc2c(cnn2-c2ccc(C)c(C)c2)c1=O,7.4,59.0*,nt,nt,-3.5,-3.3
O=C(CCc1nnc2ccc(N3CCC4(CC3)OCCO4)nn12)NCc1ccc(F)cc1,-72.2*,-76.6,nt,nt,0.6,-4.8
CC(NCC(=O)Nc1ccccc1C(=O)NC1CC1)c1ccc(S(C)(=O)=O)cc1 (centres undefined),nt,nt,nt,nt,nt,-2.5
O=C1c2ccccc2C(=O)N1CCC(=O)N1CCc2ccccc21,nt,nt,-0.6,4.0,-2.1,-16.4
O=C1C2CC=CCC2C(=O)N1Cc1ccccc1 (centres undefined),-1.9,-6.0,-0.5,-2.8,3.0,5.3
COc1ccc2c(c1)C(=NNc1ccc(C(=O)O)cc1)c1cc(OC)ccc1-2,5.9,25.6,nt,nt,-7.6,7.5
COc1ccccc1C(CNC(=O)C1CCN(C(=O)Nc2ccccc2)CC1)N1CCCC1 (centres undefined),nt,nt,nt,nt,nt,1.6
O=C1SCCN1N=Cc1ccc([N+](=O)[O-])o1,nt,nt,nt,nt,nt,-3.3
COc1ccc(CN(C)C(=O)c2cc(S(=O)(=O)Nc3ccccc3F)ccc2C)c(OC)c1,4.6,27.9,nt,nt,4.5,0.8
Cc1ccc(C)c(N(C(=O)c2csnn2)C(C(=O)NC2CCCC2)c2ccncc2)c1 (centres undefined),-3.0,9.0,nt,nt,0.2,-4.5
COc1cccc(COC(=O)c2ccc3c(c2)NC(=O)C(C)S3)c1OC (centres undefined),-77.5*,-81.8,nt,nt,nt,-1.5
COc1ccc(C(=O)C2CCCN(S(=O)(=O)c3ccccc3F)C2)c(C)c1 (centres undefined),-77.3*,-83.6,nt,nt,1.5,4.7
CCCc1[nH]nc2c1C(c1cc(OC)ccc1F)C(C#N)=C(N)O2 (centres undefined),29.8,74.1*,-0.2,2.7,3.2,4.1
CSc1ccc(/C=N/NC(=O)c2sccc2C)cc1,41.2,61.6*,-0.1,1.8,1.0,-0.1
CCCC(c1nnnn1CC(=O)OCC)N(Cc1cc2ccc(C)cc2[nH]c1=O)C1CCCC1 (centres undefined),24.3,7.9,0.0,-12.4,-0.8,-4.7
O=C(COc1ccc(Cl)cc1)N1CCCC1,-71.3*,-73.3,0.1,1.8,-1.6,-4.3
COc1cccc2sc3cc(C#CC4(O)CCCCC4)ccc3c(=O)c12,nt,nt,nt,nt,nt,6.8
N/C(=N\OC(=O)COc1ccc(Br)cc1Cl)c1ccccn1,13.5,51.3*,-0.2,30.8,13.9,2.7
COc1ccccc1OCCC(=O)Nc1cccc(S(=O)(=O)N2CCOCC2)c1,nt,nt,nt,nt,nt,-3.3
COc1cccc(C(=O)Nc2ccc(NC(=O)C3C4C=CC(C4)C3C(=O)O)cc2)c1 (centres undefined),39.3,44.0,nt,nt,-0.9,-6.7
O=C(Nc1ccc2ccccc2n1)c1ccccc1Br,34.0,70.9*,nt,nt,0.9,0.4
